Source: ChEMBL document CHEMBL1123152, “Synthesis, structure, and antitumor and antiviral activities of a series of 5-halouridine cyclic 3',5'-monophosphates” (1986)
Converted amounts (≈) assume the structure as drawn.

How the values were obtained:
Format in all cases: functional
Raji [1] = assay: Cytostatic activity against proliferation of Raji/0 cells (human lymphoblast Raji cells); conditions: read-out: ID50 (the source's name)
Procedure, shortened: (§1)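 Tumor cell proliferation assay. L1210/0 is the parental murine leukemia line and Raji/0 the parental human lymphoblast line, with a deoxythymidine kinase deficient Raji subline. Value is the ID50, the dose that inhibits cell proliferation by 50%.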

L1210 [2] = assay: Cytostatic activity against proliferation of L1210/0 cells (murine leukemia L1210 cells); conditions: Mus musculus, read-out: ID50 (the source's name); procedure, shortened: as §1
L1210 [3] = assay: Cytostatic activity against proliferation of L1210/BdU cells (deoxythymidine kinase deficient L1210 cells); conditions: Mus musculus, read-out: ID50 (the source's name)
Procedure, shortened: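 Murine L1210 subline deficient in deoxythymidine kinase (L1210/BdU), selected for growth in 260 μg/mL 5-bromo-dU. Proliferation assay; value is the ID50, the dose that inhibits tumor cell proliferation by 50%.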

Raji [4] = assay: Cytostatic activity against proliferation of Raji/TK cells (deoxythymidine kinase deficient Raji cells); conditions: Homo sapiens, read-out: ID50 (the source's name); procedure, shortened: as §1
Human alphaherpesvirus 1 [5] = assay: Antiviral activity against Herpes Simplex Virus-1 (KOS)
Procedure, shortened: (§2)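 Primary rabbit kidney cell cultures infected with virus. Value is the minimum concentration that reduces virus-induced cytopathogenicity by 50%. Cytotoxicity was scored as a microscopically detectable alteration of normal cell morphology.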

[6] = tested on: Vesicular stomatitis virus; assay: Antiviral activity against vesicular stomatitis virus; procedure, shortened: as §2
Human alphaherpesvirus 1 [7] = assay: Antiviral activity against Herpes Simplex Virus-1 (F); procedure, shortened: as §2
Human alphaherpesvirus 1 [8] = assay: Antiviral activity against Herpes Simplex Virus-1 (McIntyre); procedure, shortened: as §2
Human alphaherpesvirus 2 [9] = assay: Antiviral activity against Herpes Simplex Virus-2(G); procedure, shortened: as §2
Human alphaherpesvirus 2 [10] = assay: Antiviral activity against Herpes Simplex Virus-2(Lyons); procedure, shortened: as §2
Vaccinia virus = assay: Antiviral activity against vaccinia virus; conditions: Orthopoxvirus vaccinia; procedure, shortened: as §2
Human alphaherpesvirus 2 [11] = assay: Antiviral activity against Herpes Simplex Virus-2(196); procedure, shortened: as §2

SMILES | IC50 (Raji [1]) [µg/mL] | IC50 (L1210 [2]) [µg/mL] | IC50 (L1210 [3]) [µg/mL] | IC50 (Raji [4]) [µg/mL] | MIC (Human alphaherpesvirus 1 [5]) [µg/mL] | MIC [6] [µg/mL] | MIC (Human alphaherpesvirus 1 [7]) [µg/mL] | MIC (Human alphaherpesvirus 1 [8]) [µg/mL] | MIC (Human alphaherpesvirus 2 [9]) [µg/mL] | MIC (Human alphaherpesvirus 2 [10]) [µg/mL] | MIC (Vaccinia virus) [µg/mL] | MIC (Human alphaherpesvirus 2 [11]) [µg/mL]
O=c1[nH]cc(I)c(=O)[nH]1 | > 1000 | > 1000 | > 1000 | 612 (≈ 2570 µM) | – | – | – | – | – | – | – | –
O=c1[nH]c(=O)n([C@@H]2O[C@H](COP(=O)(O)O)[C@@H](O)[C@H]2O)cc1I | > 1000 | 703 (≈ 1560 µM) | > 1000 | > 1000 | – | – | – | – | – | – | – | –
Oc1ncc(Cl)c(O)n1 | > 1000 | 455 (≈ 3110 µM) | 660 (≈ 4500 µM) | > 1000 | – | – | – | – | – | – | – | –
O=c1[nH]c(=O)n([C@@H]2O[C@H](COP(=O)(O)O)[C@@H](O)[C@H]2O)cc1Br | 48 (≈ 119 µM) | 385 (≈ 955 µM) | 376 (≈ 933 µM) | > 1000 | – | – | – | – | – | – | – | –
O=c1[nH]c(=O)n([C@@H]2O[C@H](CO)[C@@H](O)[C@@H]2O)cc1Br | 32 (≈ 99 µM) | 210 (≈ 650 µM) | 335 (≈ 1040 µM) | 950 (≈ 2940 µM) | – | – | – | – | – | – | – | –
O=c1[nH]c(=O)n([C@@H]2O[C@@H]3COP(=O)(O)O[C@H]3[C@H]2O)cc1I | 359 (≈ 831 µM) | 315 (≈ 729 µM) | 344 (≈ 796 µM) | 722 (≈ 1670 µM) | – | – | – | – | – | – | – | –
O=c1[nH]c(=O)n([C@@H]2O[C@@H]3COP(=O)(O)O[C@H]3[C@H]2O)cc1Cl | 278 (≈ 816 µM) | > 1000 | > 1000 | 369 (≈ 1080 µM) | > 400 | > 400 | > 400 | > 400 | > 400 | > 400 | > 400 | > 400
O=c1[nH]c(=O)n([C@@H]2O[C@@H]3COP(=O)(O)O[C@H]3[C@H]2O)cc1Br | 210 (≈ 545 µM) | 315 (≈ 818 µM) | 294 (≈ 764 µM) | 241 (≈ 626 µM) | > 200 | > 200 | > 200 | 200 (≈ 519 µM) | > 200 | 150 (≈ 390 µM) | > 200 | > 200
O=c1[nH]c(=O)n([C@@H]2O[C@@H]3COP(=O)(O)O[C@H]3[C@H]2O)cc1F | 0.416 (≈ 1.28 µM) | 0.34 (≈ 1.05 µM) | 0.332 (≈ 1.02 µM) | 1.64 (≈ 5.06 µM) | > 100 | 150 (≈ 463 µM) | > 100 | > 100 | > 100 | > 100 | 20 (≈ 61.7 µM) | > 100
O=c1[nH]c(=O)n(C2O[C@H](COP(=O)(O)O)[C@@H](O)[C@@H]2O)cc1F (stereo partly drawn) | 0.029 (≈ 0.0848 µM) | 0.024 (≈ 0.0701 µM) | 0.03 (≈ 0.0877 µM) | 0.141 (≈ 0.412 µM) | – | – | – | – | – | – | – | –
O=c1[nH]c(=O)n(C2O[C@H](CO)[C@@H](O)[C@@H]2O)cc1I (stereo partly drawn) | 639 (≈ 1730 µM) | > 1000 | > 1000 | 738 (≈ 1990 µM) | – | – | – | – | – | – | – | –
O=c1[nH]cc(Br)c(=O)[nH]1 [5-BROMOURACIL] | > 1000 | > 1000 | > 1000 | > 1000 | – | – | – | – | – | – | – | –
O=c1[nH]c(=O)n([C@@H]2O[C@H](CO)[C@@H](O)[C@H]2O)cc1F [5-FLUOROURIDINE] | 0.023 (≈ 0.0877 µM) | 0.013 (≈ 0.0496 µM) | 0.019 (≈ 0.0725 µM) | 0.085 (≈ 0.324 µM) | – | – | – | – | – | – | – | –
O=c1[nH]c(=O)n([C@H]2C[C@H](O)[C@@H](CO)O2)cc1/C=C/Br [BRIVUDINE] | – | – | – | – | 0.02 (≈ 0.06 µM) | > 400 | 0.02 (≈ 0.06 µM) | 0.02 (≈ 0.06 µM) | 1 (≈ 3 µM) | 1 (≈ 3 µM) | 2 (≈ 6 µM) | 100 (≈ 300 µM)
O=c1[nH]cc(F)c(=O)[nH]1 [FLUOROURACIL] | 1.35 (≈ 10.4 µM) | 0.208 (≈ 1.6 µM) | 0.286 (≈ 2.2 µM) | 3.37 (≈ 25.9 µM) | – | – | – | – | – | – | – | –
